Reference: paper PMC5221453 (British Journal of Pharmacology, 2016)
Where two headings read alike, the source gives them in different places.

What was measured:
human S1P1 receptor = human S1P1 receptor (Homo sapiens, UniProt P21453); assay: Ca2+ mobilization assay, human S1P1 receptor-expressing cells; format: cell-based
cynomolgus monkeys = format: in vivo, cynomolgus monkeys (Macaca fascicularis); settings: conscious monkeys, oral, doses up to 30 mg·kg^−1
healthy subjects [1] = assay: Phase I multiple ascending dose trial: peripheral lymphocyte counts; format: in vivo, human; settings: 0.75 mg, day 21
Procedure, shortened: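 Healthy men received oral test compound (0.125–0.75 mg) or placebo for 21 days in the fed state. Absolute lymphocyte counts were taken at screening and on days −2, 1–12, 14, 16, 18, 20–25, 28, 35, 42, 56 and 70.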

healthy subjects [2] = assay: Phase I multiple ascending dose trial: heart rate and ECG; format: in vivo, human
Procedure, shortened: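 Healthy men received oral test compound at 0.125–0.75 mg or placebo for 21 days, fed. Heart rate came from 24 h 12-lead Holter ECG against a day −1 baseline, with telemetry on day 1. Mean hourly rate was fitted by a linear mixed model with a pre-dose covariate. The 1–12 h nadir was compared by ANCOVA (day −1 covariate), giving LS mean differences versus placebo with 95% CI.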

[3] = Phase I multiple ascending dose trial: pharmacokinetic assessment; format: in vivo, human
Procedure, shortened: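 Healthy men received oral test compound (0.125–0.75 mg, 10 per dose) for 21 days, fed. Blood was sampled on days 1–12, 14, 16, 18, 20–25, 28, 35, 42, 56 and 70. Parent and phosphate metabolite were measured in plasma and urine by validated LC/MS/MS, with LLOQ 0.05 ng·mL−1.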

healthy subjects [4] = assay: Phase I multiple ascending dose trial: adverse events; format: in vivo, human
Procedure, shortened: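 Randomized, double-blind, placebo-controlled, parallel multiple-ascending-dose study in healthy men aged 18–45. Oral test compound was given at 0.125, 0.25, 0.5 or 0.75 mg (10 subjects per dose) or placebo (n = 10) over 21 days in the fed state. Follow-up visits were on days 28, 35, 42, 56 and 70. Adverse events were recorded throughout the study.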

[5] = system: cardiac Na+ and Ca2+ channels in HCMs; assay: Cardiac Na+ and Ca2+ channels in HCMs; format: cell-based, human; settings: data not shown
humans [6] = settings: clinical dose 0.5 mg, ref Schmouder et al., 2012; cited from earlier work
humans [7] = settings: cited from earlier work; for decrease in the lymphocyte count: psoriasis patients, ref Vaclavkova et al., 2014
human S1P4 receptor = target: T1, human S1P4 receptor (Homo sapiens, UniProt O95977); assay: Ca2+ mobilization assay, human S1P4 receptor-expressing cells; format: cell-based
T1 sequence (O95977 1-384): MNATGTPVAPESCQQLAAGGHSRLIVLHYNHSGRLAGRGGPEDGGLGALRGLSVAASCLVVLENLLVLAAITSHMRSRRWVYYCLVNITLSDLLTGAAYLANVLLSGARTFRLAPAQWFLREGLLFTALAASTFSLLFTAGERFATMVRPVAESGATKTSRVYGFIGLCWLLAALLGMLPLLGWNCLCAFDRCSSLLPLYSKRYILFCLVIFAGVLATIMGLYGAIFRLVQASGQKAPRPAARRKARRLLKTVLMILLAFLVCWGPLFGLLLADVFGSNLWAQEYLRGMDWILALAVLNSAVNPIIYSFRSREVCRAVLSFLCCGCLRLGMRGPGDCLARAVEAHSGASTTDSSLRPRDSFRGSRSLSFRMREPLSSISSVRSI

[8] = Tissue distribution in rats; format: in vivo, SD rats; settings: rat, single oral 1 mg·kg^−1 of amiselimod or fingolimod
Procedure, shortened: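 SD rats fasted 15 h received a single oral 1 mg·kg−1 test compound without anaesthesia. Rats killed at 24 or 48 h were fed at 8 h. Plasma and heart homogenates underwent solid-phase extraction. Parent and phosphate metabolite were measured by LC–MS/MS. Parameters were derived by non-compartmental analysis. Dosing/sampling and analysis were done by separate researchers unaware of treatment.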

human S1P3 receptor = human S1P3 receptor (Homo sapiens, UniProt Q99500); assay: Ca2+ mobilization assay, human S1P3 receptor-expressing cells; format: cell-based
[9] = system: GIRK channels in human atrial myocytes; assay: Human GIRK channel assay in human atrial myocytes; format: cell-based; settings: 20 μmol·L^−1 carbachol
Procedure, shortened: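 Atrial myocytes were isolated from a human atrial specimen taken during cardiac surgery. GIRK current was recorded by whole-cell patch clamp at 37 ± 1°C and elicited by rapid superfusion with 20 μmol·L−1 carbachol. Current was read on a pulse to −100 mV from a −90 mV holding potential. Values were normalized to the carbachol-evoked increase. Four myocytes per condition were analysed by a blinded researcher.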

[10] = humans, ref Gergely et al., 2012, Brooks et al., 2013, Brossard et al.; cited from earlier work
[11] = healthy subjects receiving amiselimod, all doses

Chain of human S1P1 receptor (P21453 whole entry): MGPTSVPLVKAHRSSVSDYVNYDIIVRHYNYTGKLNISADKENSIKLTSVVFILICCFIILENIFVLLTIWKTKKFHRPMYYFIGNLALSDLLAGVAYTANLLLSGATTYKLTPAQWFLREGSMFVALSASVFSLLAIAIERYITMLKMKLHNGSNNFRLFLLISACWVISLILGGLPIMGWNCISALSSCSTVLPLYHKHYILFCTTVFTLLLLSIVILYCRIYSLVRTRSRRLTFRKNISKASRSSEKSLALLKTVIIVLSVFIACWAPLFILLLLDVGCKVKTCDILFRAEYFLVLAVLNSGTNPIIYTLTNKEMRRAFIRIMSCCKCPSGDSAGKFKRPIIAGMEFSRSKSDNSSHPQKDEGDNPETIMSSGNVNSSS
Chain of human S1P3 receptor (Q99500 whole entry): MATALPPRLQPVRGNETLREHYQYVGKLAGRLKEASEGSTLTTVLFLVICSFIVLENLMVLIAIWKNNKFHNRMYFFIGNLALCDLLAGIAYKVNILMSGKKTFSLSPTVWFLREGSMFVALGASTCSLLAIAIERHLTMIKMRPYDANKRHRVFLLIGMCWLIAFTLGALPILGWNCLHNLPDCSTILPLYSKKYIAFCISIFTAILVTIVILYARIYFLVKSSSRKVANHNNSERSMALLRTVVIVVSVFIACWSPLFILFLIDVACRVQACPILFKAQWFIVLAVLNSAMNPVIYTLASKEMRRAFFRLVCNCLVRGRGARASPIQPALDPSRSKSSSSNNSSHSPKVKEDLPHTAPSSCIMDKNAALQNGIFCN

CCCCCCCOc1ccc(CCC(N)(CO)CO)cc1C(F)(F)F.Cl [Amiselimod, 2‐amino‐2‐{2‐[4‐(heptyloxy)‐3‐(trifluoromethyl)phenyl]ethyl}propan‐1,3‐diol hydrochloride]
EC50 (human S1P1 receptor): > 1000 nM
agonist activity at S1P1 receptors (human S1P1 receptor; up to 1000 nmol·L^−1): no agonist activity
effect on blood pressure (cynomolgus monkeys): did not affect
effects on heart rate or ECG parameters (PR interval, QRS duration, QT interval, QTc) (cynomolgus monkeys): no effects
decrease in trough lymphocyte counts (healthy subjects [1]): 60%
nadir (1–12 h) mean hourly heart rate, LS mean (healthy subjects [2]; 0.5 mg, day 1): 62.213 bpm
nadir (1–12 h) mean hourly heart rate, LS mean (healthy subjects [2]; 0.75 mg, day 1): 61.952 bpm
ECG Holter transient AV conduction abnormalities, subjects (healthy subjects [2]; 0.125–0.75 mg): five subjects
PR interval, QRS width, QT interval, QTcB interval, QTcF interval and RR interval (healthy subjects [2]; 0.125–0.75 mg): not affected
decrease in heart rate versus placebo (healthy subjects [2]; up to the 0.75 mg dose, day 1): no significant decrease
accumulation ratios (range) ([3]; healthy subjects, after 21 day dosing): 16–29
administered dose excreted in the urine ([3]; healthy subjects, day 21): Less than 0.2%
mean t1/2 ([3]; healthy subjects, plasma, across 0.125–0.75 mg doses): 380 to 420 h
period of accumulation to steady state ([3]; humans, inferred from long t1/2): approximately 10 weeks
mild AEs, subjects (healthy subjects [4]; 0.125 mg): 8 subjects
moderate AEs, subjects (healthy subjects [4]; 0.125 mg): 1 subjects
mild AEs, subjects (healthy subjects [4]; 0.25 mg): 4 subjects
mild AEs, subjects (healthy subjects [4]; 0.5 mg): 9 subjects
moderate AEs, subjects (healthy subjects [4]; 0.5 mg): 1 subjects
mild AEs, subjects (healthy subjects [4]; 0.75 mg): 7 subjects
moderate AEs, subjects (healthy subjects [4]; 0.75 mg): 1 subjects
number of subjects reporting AEs (healthy subjects [4]; [11]): 28 subjects
total number of AEs reported (healthy subjects [4]; [11]): 74 AEs
severe AEs or serious AEs (healthy subjects [4]; healthy subjects, during the study): no severe AEs or serious AEs

CCCCCCCCc1ccc(CCC(N)(CO)CO)cc1 [Fingolimod, fingolimod]
effect on cardiac Na+ and Ca2+ channels [5]: did not affect
decrease in heart rate (humans [6]): 6.2 bpm
lymphocyte counts decreased below the baseline (humans [7]; 0.5 mg, RRMS patients, ref Kappos et al., 2010): 73%

CCCCCCCCc1ccc(CC[C@](N)(CO)COP(=O)(O)O)cc1 [Fingolimod‐P, Fingolimod phosphate]
EC50 (human S1P4 receptor; read-out: EC50 values (95% CI), S1P4, agonist activity, intracellular Ca2+ mobilization, geometric mean): 66.3 nM
heart AUC0–last [8]: 17 182 ng·h·g^−1
heart Cmax [8]: 479 ng/g
plasma AUC0–last [8]: 556 ng·h/mL
effect on cardiac Na+ and Ca2+ channels [5]: did not affect

CCCCCCCCCCCCC/C=C/[C@@H](O)[C@@H](N)COP(=O)(O)O [S1P, sphingosine 1‐phosphate]
EC50 (human S1P1 receptor): 0.18 nM
EC50 (human S1P3 receptor): 0.16 nM
EC50 (human S1P4 receptor): 82.7 nM
GIRK current reached, of the maximal current increase evoked by carbachol [9]: more than 90%

CC(C)Oc1ccc(-c2nc(-c3cccc4c3CC[C@@H]4NCCO)no2)cc1C#N [ozanimod]
lymphocyte count decrease from baseline (humans [7]; 1 mg, healthy volunteers, ref Olson et al., 2013, Sandborn et al., 2015): 65%
t1/2 [10]: 17.1 h

CCC/N=C1\S/C(=C\c2ccc(OC[C@H](O)CO)c(Cl)c2)C(=O)N1c1ccccc1C [ponesimod]
decrease in the lymphocyte count (humans [7]; 20 mg, Phase II): 56%
decrease in the lymphocyte count (humans [7]; 40 mg, Phase II): 65%
t1/2 [10]: 21.7 to 33.4 h

CCc1cc(/C(C)=N/OCc2ccc(C3CCCCC3)c(C(F)(F)F)c2)ccc1CN1CC(C(=O)O)C1 [siponimod]
lymphocyte count decrease (humans [7]; 2 mg, RRMS patients, Phase II, ref Selmaj et al., 2013): 70%
t1/2 [10]: 21.9 to 36.3 h
